“Also recorded” adds a separate entry of the source.
Experiments:
[1] = tested on: AlgW (substrate 35S-MucA, inhibitor MucB); assay: AlgW cleavage of 35S-MucA in the presence of MucB; type: biochemical, Pseudomonas aeruginosa; conditions: for MucA cleavage level relative to WVF and AlgW alone (no MucB): Figs. 4B vs 4D, CupB5 peptide + WVF + MucB; for antagonism / relief of MucB inhibition in vitro: summary statement, WVF-activated AlgW cleavage of MucA with MucB
MucB [2] = assay: MucB oligomerization, gel-filtration chromatography; type: binding, Pseudomonas aeruginosa; conditions: Fig. S2
[3] = tested on: AlgW (substrate 35S-MucA); assay: WVF-activated AlgW cleavage of 35S-MucA with or without CupB5 peptides; type: biochemical, Pseudomonas aeruginosa; conditions: Fig. 5C; GYYYTVV 300 μM, increasing WVF, fixed MucA (50 μM)
Method in brief: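 Ni-NTA-purified AlgW (0.5 μM trimer) cleaved 35S-MucA (50 μM) across a range of WVF peptide concentrations, with or without CupB5 peptides (300 μM). Protease addition started the reactions; cold 10% TCA quenched them at timed points. Acid-soluble products were scintillation-counted against total radioactivity, and rates were divided by substrate and enzyme concentrations. Values were averages ± SEM (n=2), fitted to rate = basal + Vmax/(1 + (Kact/[peptide])h).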

MucB [4] = conditions: ref Lima et al., 2013; cited from earlier work
[5] = tested on: P. aeruginosa strain PAO1 and derivatives; assay: Alginate production and mucoid phenotype on plasmid overexpression of proteins; type: cell-based, Pseudomonas aeruginosa; conditions: Fig. 6A, 6B; for alginate production in PAO1-VE2 on plasmid-mediated overproduction: PAO1-VE2 (mucE overexpressed); for alginate production in PAO1-VE22 on plasmid-mediated overproduction: PAO1-VE22 (cupB5 overexpressed), 0.1% L-arabinose, 37°C, 24 h

Molecule | MucA cleavage level relative to WVF and AlgW alone (no MucB) [1] | antagonism / relief of MucB inhibition in vitro [1] | alginate production in PAO1-VE2 on plasmid-mediated overproduction [5] | alginate production in PAO1-VE22 on plasmid-mediated overproduction [5] | also measured
GYYYT | approximately one-third | did antagonize MucB inhibition in vitro; also recorded: only partially relieve MucB inhibition in vitro |  |  | potency and cooperativity of activation, GYYYT vs GYYYTVV ([1]; Fig. 4D, WVF 150 μM, MucB present): occurred at lower peptide concentrations and was less cooperative as judged by the Hill constant than activation by the GYYYTVV peptide
GYYYTVV | approximately one-third | antagonized MucB inhibition in vitro; also recorded: only partially relieve MucB inhibition in vitro |  |  | change in MucB elution / conversion of MucB dimers to tetramers (MucB [2]): no substantial change in elution during gel-filtration chromatography; also recorded: did not convert MucB dimers into tetramers; change in maximum rate of MucA cleavage on adding CupB5 peptide [3]: increased almost two-fold
Lipopolysaccharides |  |  |  |  | binding to MucB and displacement of MucA (MucB [4]): bind MucB and competitively displace MucA
MucA: anti-sigma factor; free MucA as competitor of resin-bound MucA (protein, UniProt P38107 1-194, looked up) Sigma factor AlgU negative …: MSREALQETLSAVMDNEADELELRRVLAACGEDAELRSTWSRYQLARSVMHREPTLPKLDIAAAVSAALADEAAPPKAEKGPWRMVGRLAVAASVTLAVLAGVRLYNQNDALPQMAQQGTTPQIALPQVKGPAVLAGYSEEQGAPQVITNSSSSDTRWHEQRLPIYLRQHVQQSAVSGTESALPYARAASLENR |  |  | decreased alginate production in PAO1-VE2 | as did plasmid-mediated overproduction of MucA | 
MucB: competes for MucA binding and can inhibit this cleavage (protein, UniProt P38108 22-316, looked up) Sigma factor AlgU regulatory …: ADASDWLNRLAEADRQNSFQGTFVYERNGSFSTHEIWHRVESDGAVRERLLQLDGARQEVVRVDGRTQCISGGLADQLADAQLWPVRKFDPSQLASWYDLRLVGESRVAGRPAVVLAVTPRDQHRYGFELHLDRDTGLPLKSLLLNEKGQLLERFQFTQLNTGAAPAEDQLQAGAECQVVGPAKADGEKTVAWRSEWLPPGFTLTRSFMRRSPVTPDPVACLTYGDGLARFSVFIEPLHGAMVGDARSQLGPTVVVSKRLQTDDGGQMVTVVGEVPLGTAERVALSIRPEAAAQK |  |  | decreased alginate production in PAO1-VE2 | plasmid-mediated MucB overproduction had this effect | 

Reference: article PMC4116675 (Molecular microbiology, 2014)
